Experimental findings from ChEMBL document CHEMBL1128511, “4-Aza-3-oxo-5 alpha-androst-1-ene-17 beta-N-aryl-carboxamides as dual inhibitors of human type 1 and type 2 steroid 5 alpha-reductases. Dramatic effect of N-aryl substituents on type 1 and type 2 5 alpha-reductase inhibitory potency” (J Med Chem, 1995) are described below.

For data set [1], the target named is T1, 3-oxo-5-alpha-steroid 4-dehydrogenase 1 (Homo sapiens, UniProt P18405).
T1 sequence (P18405 whole entry): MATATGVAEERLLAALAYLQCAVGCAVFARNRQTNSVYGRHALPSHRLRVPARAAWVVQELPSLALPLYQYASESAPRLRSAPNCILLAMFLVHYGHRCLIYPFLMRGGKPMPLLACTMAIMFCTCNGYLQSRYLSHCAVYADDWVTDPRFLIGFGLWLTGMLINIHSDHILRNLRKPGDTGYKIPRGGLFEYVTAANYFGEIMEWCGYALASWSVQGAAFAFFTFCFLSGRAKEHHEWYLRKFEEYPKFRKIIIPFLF
The data set can be described thus: Inhibition of recombinant human Steroid 5-alpha-reductase type I. Summed up: (§1)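 Baculovirus-expressed recombinant human type 1 or type 2 5α-reductase; cofactor and inhibitor preincubated with the enzyme before testosterone is added. Fixed-time assay following conversion of testosterone to DHT with and without inhibitor. The IC50 is the nM concentration giving 50% inhibition of DHT formation.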

In data set [2] the target is T2, 3-oxo-5-alpha-steroid 4-dehydrogenase 2 (Homo sapiens, UniProt P31213).
T2 sequence (P31213 whole entry): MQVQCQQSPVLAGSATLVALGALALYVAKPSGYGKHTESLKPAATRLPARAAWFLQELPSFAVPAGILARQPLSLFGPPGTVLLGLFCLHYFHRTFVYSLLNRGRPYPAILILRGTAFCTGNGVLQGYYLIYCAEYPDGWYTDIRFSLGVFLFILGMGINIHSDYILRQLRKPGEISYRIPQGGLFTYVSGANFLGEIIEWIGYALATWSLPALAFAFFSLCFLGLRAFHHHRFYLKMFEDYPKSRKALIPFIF
Briefly: Inhibition of recombinant human Steroid 5-alpha-reductase type 2. The essentials: as §1

Data set [3] is described as follows: Kinetic Parameter Ki for Inhibition of Type 1 5-alpha-reductase.
The nature of data set [4]: Kinetic Parameter Ki for Inhibition of Type-2 5-alpha-reductase.
Data set [5] can be described thus: Kinetic Parameter k3/k1 for Inhibition of Type-2 5-alpha-reductase. Summed up: (§2)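 Baculovirus-expressed recombinant human type 1 or type 2 5α-reductase; conversion of testosterone to DHT followed over time with and without inhibitor under standard conditions. Second-order rate constants obtained by fitting progress data to the integrated first-order rate equation for time-dependent inhibition.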

Data set [6] is described as follows: Kinetic Parameter k3/k1 for Inhibition of Type 1 5-alpha-reductase. The essentials:
as §2

For the molecule `C[C@]12C=CC(=O)NC1CCC1C2CC[C@]2(C)C(C(=O)Nc3cccc(Br)c3)CCC12` (stereo not given in full), the IC50 (commonly the point on the concentration scale where inhibition reaches its midpoint) in data set [1] amounted to 20.5 nM; in data set [2], 0.2 nM.

As to `C[C@]12C=CC(=O)NC1CCC1C2CC[C@]2(C)C(C(=O)Nc3ccc(O)cc3)CCC12` (stereo not given in full), the results for the IC50 in data set [1] and in data set [2] were 74 nM and less than 1 nM, respectively.

Take `C[C@]12C=CC(=O)NC1CCC1C2CC[C@]2(C)C(C(=O)Nc3ccc4ccccc4c3)CCC12` (stereo not given in full): the results for the IC50 in data set [1] and in data set [2] were 17.2 nM and 0.2 nM, respectively.

Regarding `C[C@]12C=CC(=O)NC1CCC1C2CC[C@]2(C)C(C(=O)Nc3ccccc3F)CCC12` (stereo not given in full), the IC50 was 7.9 nM in data set [1] and less than 0.1 nM in data set [2].

For the molecule `Cc1cccc(C)c1NC(=O)C1CCC2C3CCC4NC(=O)C=C[C@]4(C)C3CC[C@]12C` (stereo not given in full), the figures for the 50% inhibitory concentration (IC50) in data set [1] and in data set [2] were 14 nM and less than 1 nM, respectively.

For `CCN(C(=O)C1CCC2C3CCC4NC(=O)C=C[C@]4(C)C3CC[C@]12C)c1ccccc1` (stereo not given in full), the IC50 in data set [1] came to 614 nM; in data set [2], 7.9 nM.

`CN(C(=O)C1CCC2C3CCC4NC(=O)C=C[C@]4(C)C3CC[C@]12C)c1ccccc1` (stereo not given in full): the IC50 in data set [1] was found to be 350 nM; in data set [2] it was 24.6 nM.

In the case of `C[C@]12C=CC(=O)NC1CCC1C2CC[C@]2(C)C(C(=O)Nc3cccc(C(=O)c4ccccc4)c3)CCC12` (stereo not given in full), the IC50 was 12 nM in data set [1] and less than 1 nM in data set [2].

Regarding `C[C@]12C=CC(=O)NC1CCC1C2CC[C@]2(C)C(C(=O)Nc3cccc(N)c3)CCC12` (stereo not given in full), the IC50 in data set [1] is 94 nM; in data set [2], less than 1 nM.

Regarding `C[C@]12C=CC(=O)NC1CCC1C2CC[C@]2(C)C(C(=O)Nc3ccccc3C(=O)c3ccccc3)CCC12` (stereo not given in full), the half-maximal inhibitory concentration (IC50) is 28.7 nM in data set [1] and less than 1 nM in data set [2].

As for `C[C@]12C=CC(=O)NC1CCC1C2CC[C@]2(C)C(C(=O)Nc3cccc(C(F)(F)F)c3)CCC12` (stereo not given in full), the IC50 amounted to 12.5 nM in data set [1] and 0.1 nM in data set [2].

Take `C[C@]12C=CC(=O)NC1CCC1C2CC[C@]2(C)C(C(=O)Nc3ccccc3Cl)CCC12` (stereo not given in full): the IC50 in data set [1] is 14.5 nM; in data set [2] it was less than 0.1 nM.

For the molecule `C[C@]12C=CC(=O)NC1CCC1C2CC[C@]2(C)C(C(=O)Nc3ccccc3-c3ccccc3)CCC12` (stereo not given in full), the IC50 in data set [1] was 38.3 nM; in data set [2], less than 0.1 nM.

As to `C[C@]12C=CC(=O)NC1CCC1C2CC[C@]2(C)C(C(=O)Nc3cccc(-c4ccccc4)c3)CCC12` (stereo not given in full), the Ki (in general, a measure of affinity in units of concentration, obtained from inhibition or displacement) in data set [3] is 24 nM; in data set [4] it was 1.4 nM. Moreover, the k3/ki in data set [5] turned out to be 5000000 M⁻¹ s⁻¹; in data set [6] it was 51000 M⁻¹ s⁻¹. The values for the IC50 in data set [1] and in data set [2] were 14 nM and less than 0.1 nM, respectively.

Turning to `COc1cccc(NC(=O)C2CCC3C4CCC5NC(=O)C=C[C@]5(C)C4CC[C@]23C)c1` (stereo not given in full), the IC50 was 19 nM in data set [1] and less than 1 nM in data set [2].

For `C[C@]12C=CC(=O)NC1CCC1C2CC[C@]2(C)C(C(=O)Nc3ccccc3O)CCC12` (stereo not given in full), the IC50 is 12.9 nM in data set [1] and less than 1 nM in data set [2].

Take `C[C@]12C=CC(=O)NC1CCC1C2CC[C@]2(C)C(C(=O)N(c3ccccc3)c3ccccc3)CCC12` (stereo not given in full): the IC50 in data set [1] was greater than 1000 nM; in data set [2], 25.2 nM.

With `Cc1ccccc1NC(=O)C1CCC2C3CCC4NC(=O)C=C[C@]4(C)C3CC[C@]12C` (stereo not given in full), the IC50 was 30.3 nM in data set [1] and less than 0.1 nM in data set [2].

As for `C[C@]12C=CC(=O)NC1CCC1C2CC[C@]2(C)C(C(=O)Nc3ccc(F)cc3)CCC12` (stereo not given in full), the IC50 in data set [1] was 22.5 nM; in data set [2], 0.2 nM.

Consider `C[C@]12C=CC(=O)NC1CCC1C2CC[C@]2(C)C(C(=O)N3CCCc4ccccc43)CCC12` (stereo not given in full), for which the values for the IC50 in data set [1] and in data set [2] were 154 nM and 1.4 nM, respectively.

As for `C[C@]12C=CC(=O)NC1CCC1C2CC[C@]2(C)C(C(=O)N3CCCCc4ccccc43)CCC12` (stereo not given in full), the IC50 in data set [1] turned out to be 595 nM; in data set [2] it was 10.2 nM.

On to `COc1ccc(NC(=O)C2CCC3C4CCC5NC(=O)C=C[C@]5(C)C4CC[C@]23C)cc1` (stereo not given in full), for which the IC50 in data set [1] is 26 nM; in data set [2], less than 1 nM.

Consider `Cc1ccc(NC(=O)C2CCC3C4CCC5NC(=O)C=C[C@]5(C)C4CC[C@]23C)cc1` (stereo not given in full), for which the IC50 in data set [1] amounted to 17.2 nM; in data set [2], 0.1 nM.

For the molecule `Cc1cccc(NC(=O)C2CCC3C4CCC5NC(=O)C=C[C@]5(C)C4CC[C@]23C)c1` (stereo not given in full), the IC50 worked out at 24.6 nM in data set [1] and 0.3 nM in data set [2].

`C[C@]12C=CC(=O)NC1CCC1C2CC[C@]2(C)C(C(=O)Nc3ccc(C(=O)c4ccccc4)cc3)CCC12` (stereo not given in full): the values for the IC50 in data set [1] and in data set [2] were 19 nM and 1.6 nM, respectively.

Turning to `C[C@]12C=CC(=O)NC1CCC1C2CC[C@]2(C)C(C(=O)Nc3cccc4ccccc34)CCC12` (stereo not given in full), the results for the Ki in data set [3] and in data set [4] were 70 nM and 0.5 nM, respectively. Further, the k3/k1 in data set [5] amounted to 2100000 M⁻¹ s⁻¹. Further, the half-inhibitory concentration (IC50) in data set [1] came out at 8.1 nM; in data set [2] it was 0.2 nM.

Take `C[C@]12C=CC(=O)NC1CCC1C2CC[C@]2(C)C(C(=O)Nc3cccc(O)c3)CCC12` (stereo not given in full): the results for the IC50 in data set [1] and in data set [2] were 52 nM and less than 1 nM, respectively.

On to `C[C@]12C=CC(=O)NC1CCC1C2CC[C@]2(C)C(C(=O)Nc3ccc(C(F)(F)F)cc3)CCC12` (stereo not given in full), for which the figures for the IC50 in data set [1] and in data set [2] were 20.9 nM and 0.4 nM, respectively.

Consider `C[C@]12C=CC(=O)NC1CCC1C2CC[C@]2(C)C(C(=O)Nc3ccccc3)CCC12` (stereo not given in full), for which the Ki in data set [3] is 230 nM; in data set [4], 1.7 nM. Also, the values for the k3/ki in data set [5] and in data set [6] were 1700000 M⁻¹ s⁻¹ and 3900 M⁻¹ s⁻¹, respectively. Further, the concentration for half-maximal inhibition (IC50) in data set [1] is 20 nM; in data set [2] it was 0.2 nM.

On to `C[C@]12C=CC(=O)NC1CCC1C2CC[C@]2(C)C(C(=O)Nc3ccc(N)cc3)CCC12` (stereo not given in full), for which the values for the IC50 in data set [1] and in data set [2] were 120 nM and less than 1 nM, respectively.

For the molecule `C[C@]12C=CC(=O)NC1CCC1C2CC[C@]2(C)C(C(=O)Nc3ccccc3N)CCC12` (stereo not given in full), the IC50 in data set [1] was 130 nM; in data set [2] it was less than 1 nM.

With `C[C@]12C=CC(=O)NC1CCC1C2CC[C@]2(C)C(C(=O)Nc3cc(C(F)(F)F)ccc3C(F)(F)F)CCC12` (stereo not given in full), the inhibition constant (Ki) in data set [3] is 2.4 nM; in data set [4], 0.5 nM. The k3/ki stood at 7000000 M⁻¹ s⁻¹ in data set [5] and 270000 M⁻¹ s⁻¹ in data set [6]. In addition, the results for the IC50 in data set [1] and in data set [2] were 5.8 nM and less than 0.1 nM, respectively.

As to `C[C@]12C=CC(=O)NC1CCC1C2CC[C@]2(C)C(C(=O)Nc3ccccc3C(F)(F)F)CCC12` (stereo not given in full), the inhibition constant Ki in data set [3] is 12 nM; in data set [4], 1.3 nM. The k3/ki in data set [5] was 9700000 M⁻¹ s⁻¹; in data set [6] it was 35000 M⁻¹ s⁻¹. In addition, the values for the IC50 in data set [1] and in data set [2] were 5.6 nM and less than 0.1 nM, respectively.

Take `C[C@]12C=CC(=O)NC1CCC1C2CC[C@]2(C)C(C(=O)Nc3cccc(Cl)c3)CCC12` (stereo not given in full): the figures for the IC50 in data set [1] and in data set [2] were 18.2 nM and 0.1 nM, respectively.

Consider `C[C@]12C=CC(=O)NC1CCC1C2CC[C@]2(C)C(C(=O)Nc3ccc(-c4ccccc4)cc3)CCC12` (stereo not given in full), for which the IC50 in data set [1] was 34.9 nM; in data set [2], 2.2 nM.

Turning to `C[C@]12C=CC(=O)NC1CCC1C2CC[C@]2(C)C(C(=O)Nc3cccc(F)c3)CCC12` (stereo not given in full), the 50% inhibitory concentration (IC50) in data set [1] worked out at 23 nM; in data set [2], 0.2 nM.

For the molecule `COc1ccccc1NC(=O)C1CCC2C3CCC4NC(=O)C=C[C@]4(C)C3CC[C@]12C` (stereo not given in full), the IC50 in data set [1] is 11 nM; in data set [2], less than 1 nM.

For the molecule `C[C@]12C=CC(=O)NC1CCC1C2CC[C@]2(C)C(C(=O)Nc3ccc(Cl)cc3)CCC12` (stereo not given in full), the IC50 worked out at 6.8 nM in data set [1] and 0.2 nM in data set [2].
